Variants at the floor of the assay were thinned out.
B1: tRNA (parent)
chain: CUCUCGGUAGCCAAGUUGGUUUAAGGCGCAAGACUUUAAUUUAUCACUACGAAAUCUUGAGAUCGGGCGUUCGACUCGCCCCCGGGAGAUUUUUUCCUCGAGCAA

Variants of: B1
Experiment: nonsense suppression (GFP-seq) (ratio to wild type); higher = more function; SUP4oc tRNA, yeast GFP reporter sort-seq
How it was run: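 Sorted GFP/RFP bins of yeast were each Illumina-sequenced with a phred ≥30 cutoff; the cells held a genome-integrated ochre-suppressor tRNA variant from a library with ~3% random mutations, a galactose-driven GFP ochre reporter, and RFP. Culture was in raffinose/galactose medium containing 80 mg/L adenine. Nonsense suppression, termed GFPSEQ, is the median GFP/RFP of the bins weighted by each variant's estimated cell share per bin, relative to the unmutated parent tRNA, for variants reaching ≥100 reads and ≥30 cells.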

Variant | nonsense suppression
CUCUCGGUAGCCAAGUUGGUGUAAGGCGCAAGACUUUAAUUUAUCACUACGAAAUCUUGAGAUCGGGCGUUCUACUCGCCCCCGGGAGAUUUUUUCCUCGAGCAA | 0.026
CUCUCGGUAGCCAAGUUGGUGUAAGGCGCAAGACUUUAAUUUAUCACUACGAAACCUUGAGAUCGGGCGUUCGACUCGCCCCCGGGAGAUUUUUUCCUCGAGCAA | 0.208
CUCUCGGUAGCCAAGUUGGUGUAAGGCGCAAGACUUUAAUUUAUCACUACGAAAUCUUGAGAUCGGGCGUUCGACUCGCCCCCGAGAGAUUUUUUCCUCGAGCAA | 1.08
CUCUCGGUAGCCAAGUUGGUUAAAGGCGCAAGACUUUAAUUUAUCACUACGAAAUCUUGAGAUCGGGCGUUCGACUCGCCCCCGGGGGAUUUUUUCCUCGAGCAA | 0.501
CUCUCGGUAGCCAAGUUGGUUAAAGGCGCAAGACUUUAAUUUAUCACUACGAAAUCUUGAGAUCGGGCGUUCGAUUCGCCCCCGGGAGAUUUUUUCCUCGAGCAA | 1.15
CUCUCGGUAGCCAAGUUGGUGCAAGGCGCAAGACUUUAAUUUAUCACUACGAAAUCUUGAGAUCGGGCGUUCGACUCGCCCUCGGGAGAUUUUUUCCUCGAGCAA | 0.199
CUCUCGGUAGCCAAGUUGGUGUAAGGCGCAAGACUUUAAUUUAUCACUACGAAAUCUUGAGAUCGGGCGUUCGACUCGCCCCCGGGGGAUUUUUUCCUCGAGCAA | 0.172
CUCUCGGUAGCCAAGUUGGUGUAAGGCGCAAGACUUUAAUUUAUCACUACGAAAUCUUGAGAUCGGUCGUACGACUCGCCCCCGGGAGAUUUUUUCCUCGAGCAA | ≤ 0.026
CUCUCGGUAGCCAAGUUGGUGUAAGGCGCUAGACUUUAAUUUAUCACUACGAAAUCUUGAGAUCGGGCGUUCGACUCGCCCCCGGGAGAUUUUUUCCUCGAGCAA | ≤ 0.026
CUCUCGGUAGCCAAGUUGGUGUAAGGCGCGAGACUUUAAUUUAUCACUACGAAAUCUUGAGAUCGGGCGUUCGACUCGCCCCCGGGAGAUUUUUUCCUCGAGCAA | 0.227
CUCUCGGUAGCCAAGUUGGUUAAAGGCGCGAGACUUUAAUUUAUCACUACGAAAUCUUGAGAUCGGGCGUUCGACUCGCCCCCGGGAGAUUUUUUCCUCGAGCAA | 0.677
CUCUCGGUAGCCAAGUUGGUUAAAGGCGCUAGACUUUAAUUUAUCACUACGAAAUCUUGAGAUCGGGCGUUCGACUCGCCCCCGGGAGAUUUUUUCCUCGAGCAA | 0.177
CUCUCGGUAGCCAAGUUGGUGUAAGGCGCAAGACUUUAAUUUAUCACUACGAAAUCUUGAGAUCGGGCGUUCGACUCUCCCCCGGGAGAUUUUUUCCUCGAGCAA | 0.034
CUCUCGGUAGCCAAGUUGGUUAAAGGCGCAAGUCUUUAAUUUAUCACUACGAAAUCUUGAGAUCGGGCGUUCGACUCGCCCCCGGGAGCUUUUUUCCUCGAGCAA | ≤ 0.026
CUCUCGGUAGCCAAGUUGGUGGAAGGCACAAGACUUUAAUUUAUCACUACGAAAUCUUGAGAUCGGGCGUUCGACUCGCCCCCGGGAGAUUUUUUCCUCGAGCAA | 0.206
CUCUCGGUAGCCAAGUUGGUGUAAGGCGCAAGACUUUAAUUUAUCACUACGAAAUCUUGAAAUAGGGCGUUCGACUCGCCACCGGGAGAUUUUUUCCUCGAGCAA | ≤ 0.026
CUCUCGGUAGCCAAGUUGGUGUAAGGCGCAAGUCUUUAAUUUAUCACUACGAAAUCCAGAGAUCGGGCGUUCGACUCGCCCCCGGGAGGUUUUUUCCUCGAGCAA | ≤ 0.026
CUCUCGGUAGCCAAGUUGGUGUAAGGCGCAAGACUUUAAUUUAUCACUACGAAAUCUUGAGAACGGGCGUUCGACUCGCCCCCGGGAGAUUUUUUCCUCGAGCAA | 0.636
CUCUCGGUAGCCAAGUUGGUGUAAGGCGCAAGACUUUAAUUUAUCACUACGAAAUCUUGAGAGCGGGCGUUCGACUCGCCCCCGGGAGAUUUUUUCCUCGAGCAA | 0.0367
CUCUCGGUAGCCAAGUUGGUGUAAGGCACAGGACUUUAAUUUAUCACUACGAAAUCUUGAGAUCGGGCGUUCGACUCGCCCCCGGGAGAUUUUUUCCUCGAGCAA | 0.266
CUCUCGGUAGCCAAGUUGGUGUAAGGCCCAAGACUUUAAUUUAUCACUACGAAAUCUUGAGAUCGGGCGUUCGACUCGCCCCCGGGAGAUUUUUUCCUCGAGCAA | 0.211
CUCUCGGUAGCCAAGUUGGUGUAAGGCACAAGACUUUAAUUUAUCACUACGAAAUCUUGAGAUCGGGCGUUCGACUCGCCCCCGGGAGAUUUUUUCCUCGAGCAA | 1.14
CUCUCGGUAGCCAAGUUGGUGUAAGGCGCAAGACUUUAAUUUAUCACUACGAAAUCUUGAGAUCGGGCGUUCGACCCGCCCCCGGGAGAUUUUUUCCUCGAGCAA | 0.861
CUCUCGGUAGCCAAGUUGGUGUAAGGCGCAAGACUUUAAUUUAUCACUACGAAAUCUUGAAAUCGGGCGUUCGACUCGCCCCCGGGAGAUUUUUUCCUCGAGCAA | 0.237
CUCUCGGUAGCCAAGUUGGUGUAAGGCGCAAGACUUUAAUUUAUCACUACGAAAUCUUGACAUCGGGCGUUCGACUCGCCCCCGGGAGAUUUUUUCCUCGAGCAA | 0.105
CUCUCGGUAGCCAAGUUGGUGUAAGGCGCAAGACUUUAAUUUAUCACUACGAAAUCUUGAUAUCGGGCGUUCGACUCGCCCCCGGGAGAUUUUUUCCUCGAGCAA | 0.554
CUCUCGGUAGCCAAGUUGGUGUAAGGCGUAAGACUUUAAUUUAUCACUACGAAAUCUUGAGAUCGGGCGUUCGACUCGCCCCCGGGAGAUUUUUUCCUCGAGCAA | 0.809

Variant | nonsense suppression
CUCUCGGUAGCCAAGUUGGUGUAAGGCGCAAGACUUUAAUUUAUCACUACGAAAUCGUGAGAUCGGGCGUUCGACUCGCCCCCGGGAGAUUUUUUCCUCGAGCAA | ≤ 0.026
CUCUCGGUAGCCAAGUUGGUUAAAGGCGCAGGACUUUAAUUUAUCACUACGAAAUCUUGAGAUCGGGCGUUCGACUCGCCCCCGGGAGAUUUUUUCCUCGAGCAA | 1.05
CUCUCGGUAGCCAAGUUGGUUAAAGGCGCAAGACUUUAAUUUAUCACUACGAAAUCUUGAGAUCGGGCGUUCGAAUCGCCCCCGGGAGCUUUUUUCCUCGAGCAA | ≤ 0.026
CUCUCGGUAGCCAAGUUGGUGUAAGGCGCAGGACUUUAAUUUAUCACUACGAAAUCUUGAGAUCGGGCGUUCGACUCGCCCCCGGGAGAUUUUUUCCUCGAGCAA | 0.77
CUCUCGGUAGCCAAGUUGGUGUAAGGCGCAAGACUUUAAUUUAUCACUACGAAAUCUUGAGAUCGGGCGCUCGACUCGCCCCCGGGAGAUUUUUUCCUCGAGCAA | ≤ 0.026
CUCUCGGUAGCCAAGUUGGUGUAAGGCGCAAGACUUUAAUUUAUCACUACGAAAUCUUGCGAUCGGGCGUUCGACUCGCCCCCGGGAGAUUUUUUCCUCGAGCAA | 0.0285
CUCUCGGUAGCCAAGUUGGUGUAAGGCGCAAGACUUUAAUUUAUCACUACGAAAUCUUGGGAUCGGGCGUUCGACUCGCCCCCGGGAGAUUUUUUCCUCGAGCAA | 0.0299
CUCUCGGUAGCCAAGUUGGUGUAAGGCGCAAGACUUUAAUUUAUCACUACGAAAUCUUGUGAUCGGGCGUUCGACUCGCCCCCGGGAGAUUUUUUCCUCGAGCAA | 0.96
CUCUCGGUAGCCAAGUUGGUGUAAGGCGCAAGACUUUAAUUUAUCACUACGAAAUCUUGAGAUCGGGCGUUUGACUCGCCCCGGGGAGAUUUUUUCCUCGAGCAA | ≤ 0.026
CUCUCGGUAGCCAAGUUGGUGUAAGGCGCAAGACUUUAAUUUAUCACUACGAAAUCUUGAGAUCGGGCGUUCGAGUCGCCCCCGGGAGAUUUUUUCCUCGAGCAA | 1.05
CUCUCGGUAGCCAAGUUGGUGUAAGGCGCAAGACUUUAAUUUAUCACUACGAAAUCUUGAGAUCGGGCGUUCGAAUCGCCCCCGGGAGAUUUUUUCCUCGAGCAA | 1.06
CUCUCGGUAGCCAAGUUGGUUAAAGGCGCAAGACUUUAAUUUAUCACUACGAAAUCUUGAGAUCGGGCGUUCGACUCGCCCCCGGGAGAUUUUUUCCUCGAGCAA | 1.13
CUCUCGGUAGCCAAGUUGGUGUAAGGCGCAAGACUUUAAUUUAUCACUACGAAAUCUUGAGAUCGGGCGUUCGACUCGCCCCCGGGAGGUUUUUUCCUCGAGCAA | 0.0399
CUCUCGGUAGCCAAGUUGGUGUAAGGCGCAAGACUUUAAUUUAUCACUACGAAAUCUUGAGAUCGGGCGUCCGACUCGCCCCCGGGAGAUUUUUUCCUCGAGCAA | 0.0265
CUCUCGGUAGCCAAGUUGGUGUAAGGCGCAAGACUUUAAUUUAUCACUACGAAUUCUUGAGAUCGGGCGUUCGAUUCGCCCCCGGGAGAUUUUUUCCUCGAGCAA | 1.23
CUCUCGGUAGCCAAGUUGGUGUAAGGCGCGAGACUUUAAUUUAUCACUACGAAAUCUUGAGAUCGGGCGUUCGACUCGCCCCCGGGAGGUUUUUUCCUCGAGCAA | ≤ 0.026
CUCUCGGUAGCCAAGUUGGUGUAAGGCGCAAGACUUUAAUUUAUCACUACGAAAUCUUGAGAUCAGGCGUUCGACUCGCCCCCGGGAGAUUUUUUCCUCGAGCAA | 0.0483
CUCUCGGUAGCCAAGUUGGUUAACGGCGCAAGACUUUAAUUUAUCACUACGAAAUCUUGAGAUCGGGUGUUCGACUCGCCCCCGGGAGAUUUUUUCCUCGAGCAA | 0.215
CUCUCGGUAGCCAAGUUGGUGUAAGGCGCAAGACUUUAAUUUAUCACUACGAAAUCUUGAGAUCGGGCGUUCGACUCGCCCCUGGGAGAUUUUUUCCUCGAGCAA | 0.0839
CUCUCGGUAGCCAAGUUGGUGUAAGGCGCAAGACUUUAAUUUAUCACUACGAAAUCUUGAGAUCGGGCGUUCGACUCGACCCCGGGAGAUUUUUUCCUCGAGCAA | ≤ 0.026
CUCUCGGUAGCCAAGUUGGUUACAGGCGCAAGACUUUAAUUUAUCACUACGAAAUCUUGAGAUCGGGCGUUCGACUCGCCCCCGGGAGAUUUUUUCCUCGAGCAA | 0.153
CUCUCGGUAGCCAAGUUGGUGUAAGGCGCAAGGUUUUAAUUUAUCACUACGAAAUCUUGAGAUCCGGCGUUCGACUCGCCCCCGGGAGAUUUUUUCCUCGAGCAA | ≤ 0.026
CUCUCGGUAGCCAAGUUGGUGUAAGGCGCAAGACUUUAAUUUAUCACUACGAAAUCUUGAGAUCGGGCUUUCGACUCGCCCCCGGGAGAUUUUUUCCUCGAGCAA | ≤ 0.026
CUCUCGGUAGCCAAGUUGGUGUAAGGCGCAAGACUUUAAUUUAUCACUACGAACUCUUGAGAUCGGGCGUUCGACUCGCCCCCGGGAGAUUUUUUCCUCGAGCAA | 0.764
CUCUCGGUAGCCAAGUUGGUGCAAGGCGCAAGACUUUAAUUUAUCACUACGAAAUCUUGAGAUCGGGCGUUCGACUCGCCCCCGGGAGAUUUUUUCCUCGAGCAA | 1.09
CUCUCGGUAGCCAAGUUGGUGGAAGGCGCAAGACUUUAAUUUAUCACUACGAAAUCUUGAGAUCGGGCGUUCGACUCGCCCCCGGGAGAUUUUUUCCUCGAGCAA | 0.571
CUCUCGGUAGCCAAGUUGGUGUAAGGCGCAAGACUUUAAUUUAUCACUACGAAAUCUUGAGAUCGCGCGUUCGACUCGCCCCCGGGAGAUUUUUUCCUCGAGCAA | ≤ 0.026

— the RNAGym collection of RNA variant scans (doi:10.1101/gad.245936.114)
